# Experimental data as given in PMC2233693 (The Journal of General Physiology, 2000).
# Positions count from the first letter of the chain named. Like-named read-outs stand apart in the source and are kept apart here.
# Assays:
# [1] = target: T1, wild-type bovine olfactory CNG channel (α3 subunit) (Bos taurus, UniProt Q03041); experiment: Blockage of macroscopic current by internal Ca2+, inside-out patches; type: biochemical; conditions: read-out: K i for internal Ca2+ blockage, +80 mV, 1 mM cGMP, average
# T1 sequence (Q03041 1-663): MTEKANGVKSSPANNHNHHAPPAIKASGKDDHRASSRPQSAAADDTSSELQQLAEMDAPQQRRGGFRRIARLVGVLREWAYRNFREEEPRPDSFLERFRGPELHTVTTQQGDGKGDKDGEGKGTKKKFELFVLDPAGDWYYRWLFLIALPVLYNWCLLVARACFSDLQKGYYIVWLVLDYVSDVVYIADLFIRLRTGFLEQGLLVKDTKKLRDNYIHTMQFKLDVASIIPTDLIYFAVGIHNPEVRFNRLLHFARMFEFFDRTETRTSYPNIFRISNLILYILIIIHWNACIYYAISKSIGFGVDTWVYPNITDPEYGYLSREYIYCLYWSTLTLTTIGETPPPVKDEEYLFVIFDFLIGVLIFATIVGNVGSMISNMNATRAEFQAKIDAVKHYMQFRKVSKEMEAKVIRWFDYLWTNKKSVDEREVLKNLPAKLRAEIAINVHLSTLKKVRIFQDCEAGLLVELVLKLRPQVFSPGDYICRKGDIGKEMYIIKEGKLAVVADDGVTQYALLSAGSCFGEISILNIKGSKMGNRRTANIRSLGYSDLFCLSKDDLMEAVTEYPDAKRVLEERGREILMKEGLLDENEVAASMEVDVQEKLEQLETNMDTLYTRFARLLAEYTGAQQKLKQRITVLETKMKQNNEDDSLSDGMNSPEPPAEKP
# [2] = target: T2, E340G mutant bovine olfactory CNG channel (Bos taurus, UniProt Q03041, E340G); experiment: as above; type: biochemical; conditions: read-out: K i for internal Ca2+ blockage, +80 mV, 1 mM cGMP, average
# T2 sequence (Q03041 1-663 E340G): T1 sequence (Q03041 1-663) with E340G
# [3] = target: T2, E340G mutant bovine olfactory CNG channel; experiment: External Ca2+ blockage of single-channel current, outside-out patches; type: biochemical; conditions: for n (single-channel Ca2+ blockage): Fig. 7 patch
# How it was run: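 Outside-out oocyte patches with cGMP in the pipette (wild-type 5 μM, E340G 1 mM) and increasing external Ca2+. Single-channel currents at +80 and −80 mV, filtered at 2 kHz, sampled at 10 kHz. Amplitudes from all-points histograms (30 s) fitted with summed Gaussians, normalised to divalent-free current, Hill-fitted for Ki and n. Two further patches per channel type.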
# [4] = target: T1, wild-type bovine olfactory CNG channel (α3 subunit); experiment: Divalent cation permeation, outside-out patches in bi-ionic conditions; type: biochemical; conditions: for reversal potential, V rev: internal Na
# How it was run: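 Outside-out oocyte patches; the pipette held 1 mM cGMP and 110 mM NaCl. External 110 mM NaCl was replaced by 73.3 mM CaCl2 or MgCl2. From a 0 mV holding potential, 150-ms steps were given from −80 to +80 mV in 20-mV increments. I_Ca/I_Na was taken at −80 mV, and reversal potential under bi-ionic conditions (internal Na+, external divalent); mean ± SD.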
# [5] = target: native olfactory CNG channels; conditions: cited from earlier work
# [6] = target: T1, wild-type bovine olfactory CNG channel (α3 subunit); type: biochemical; conditions: cGMP
# [7] = target: T2, E340G mutant bovine olfactory CNG channel; type: biochemical
smiles,measurement,setting,value
[Ca+2] [Ca^2+],Ki,[1],1000 ± 700 µM
same,Ki,[2],1500 ± 400 µM
same,effect on single-channel amplitude,"[3]; 1 or even 10 mM external Ca2+, 1 mM cGMP",only slightly reduced
same,n (single-channel Ca2+ blockage),[3]; +80 mV,0.7
same,n (single-channel Ca2+ blockage),[3]; −80 mV,0.8
same,"reversal potential, V rev",[4]; external Ca2+,25 ± 6 mV
same,I Ca/I Na,"[4]; −80 mV, external 73.3 mM CaCl2 vs 110 mM NaCl",0.049 ± 0.004
same,Ki,"[5]; read-out: K i for external Ca2+ blockage, frog, +80 mV, ref Dzeja et al. 1999",~2000 µM
same,Ki,"[5]; read-out: K i for external Ca2+ blockage, frog, −70 mV, ref Dzeja et al. 1999",265 µM
[Mg+2] [Mg^2+],"reversal potential, V rev",[4]; external Mg2+,45 ± 7 mV
Nc1nc2c(ncn2[C@@H]2O[C@@H]3COP(=O)(O)O[C@H]3[C@H]2O)c(=O)[nH]1 [cGMP],P max (+80 mV),[6],0.993 ± 0.004
same,P max (−80 mV),[6],0.996 ± 0.001
same,"L, equilibrium gating constant","[6]; allosteric model fit, mean ± SD",334 ± 82
same,P max (+80 mV),[7]; cGMP,0.77 ± 0.08
same,P max (−80 mV),[7]; cGMP,0.79 ± 0.06
same,"L, equilibrium gating constant","[7]; cGMP, allosteric model fit, mean ± SD",5.2 ± 1.3
same,EC50,"[7]; read-out: K 1/2 (single-channel open probability), cGMP, −80 mV, average",14 ± 5 µM
same,EC50,"[7]; read-out: K 1/2,cG, −80 mV, single patch, Fig. 2 fit",11.6 µM
